Rows were chosen to be rich in hits. Some 2.3% of all compounds tested hit in one or more screens of this group.
SR-BI HDL uptake = inhibitors of SR-BI mediated HDL lipid uptake, primary screen, ldlA[mSR-BI] cells, fluorescence, single point. 320,000 tested, 0.96% active. inhibition, % at 12.5 µM. ldlA[mSR-BI] CHO cells, DiI-HDL uptake fluorescence, 3 h. Scavenger receptor class B member 1 (Mus musculus), Q61009;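 active = mean replicate inhibition of at least 70% and a set share of replicates each scoring 70 or more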;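 also: 0% = median of neutral control wells and 100% = median of positive control wells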
Target sequence (Q61009 whole entry, looked up): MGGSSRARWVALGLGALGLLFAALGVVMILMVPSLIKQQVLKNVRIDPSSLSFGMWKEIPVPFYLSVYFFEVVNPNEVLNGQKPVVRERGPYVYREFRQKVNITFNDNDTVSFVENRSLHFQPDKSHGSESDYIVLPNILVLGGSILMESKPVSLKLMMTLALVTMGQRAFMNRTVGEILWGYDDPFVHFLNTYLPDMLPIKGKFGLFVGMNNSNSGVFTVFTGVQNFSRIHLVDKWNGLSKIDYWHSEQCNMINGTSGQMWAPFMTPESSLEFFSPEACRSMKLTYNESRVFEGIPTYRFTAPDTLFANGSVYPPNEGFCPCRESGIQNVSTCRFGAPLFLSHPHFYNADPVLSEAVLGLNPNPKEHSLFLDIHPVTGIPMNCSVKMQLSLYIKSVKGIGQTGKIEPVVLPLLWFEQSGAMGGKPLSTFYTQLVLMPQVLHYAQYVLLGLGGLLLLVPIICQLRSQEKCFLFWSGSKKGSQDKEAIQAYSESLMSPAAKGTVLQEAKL
ATG4B inhibitor = ATG4B protease inhibitors, primary screen, biochemical, fluorescence, uHTS; ATG4B cleavage of LC3-PLA2, NBD-HPC fluorescence, 1 h; inhibition, % at 8.33 µM; 340,000 tested, 0.51% active; in the data active = inhibition above about 40%
CAL PDZ FP-1 = untagged CAL PDZ binding inhibitors, primary screen, biochemical, fluorescence polarization, HTS; inhibition, % at 24.9 µM; purified CAL PDZ, TMR-peptide fluorescence polarization, 1 h; 300,000 tested, 0.92% active;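 active = mean inhibition of at least 30% with at least half of replicates also reaching 30%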;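 also: 0% = DMSO neutral control and 100% = excess unlabeled competitor peptide PRC23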
SR-BI DiI-HDL act = activators of SR-BI mediated DiI-HDL uptake, primary screen, ldlA[mSR-BI] CHO cells, DiI fluorescence. 3 h; 100 = double the neutral-control signal. activation, % at 12.5 µM. 320,000 tested, 0.096% active. AID 504775, 2011;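 active = mean replicate activation of at least 60% and every replicate at or above 60%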;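 also: 0% = median plate neutral-control signal and 100% = twice that signal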
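Material: SR-BI-overexpressing, LDLR-lacking CHO cells; schedule: compound exposure 3 h, 37 °C; reagent: DiI-labelled HDL at 10 µg/mL final; technique: bottom-read fluorescence, 550/595 nm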
CAL PDZ FP-2 = CAL PDZ peptide-binding inhibitors, primary screen, biochemical, fluorescence polarization, Cer-tagged CAL PDZ, HTS; purified CAL PDZ, TMR-peptide fluorescence polarization, 1 h; 330,000 tested, 0.02% active; inhibition, % at 20 µM;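 active = highest replicate inhibition of at least 40%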;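 also: plate controls were DMSO neutral control wells for no effect and unlabeled competitor peptide control wells for full effect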
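material = purified tagged CAL PDZ domain construct (CerCALP) | buffer or medium = sodium phosphate/NaCl buffer pH 7.4 with TCEP, IgG, Thesit | reagent = TMR-labelled reporter peptide T*-PRC34 bound in PDZ groove | incubation = 1 h room-temperature incubation prior to read | measured by = fluorescence polarization (mP) | evaluation = percent inhibition from loss of millipolarization | control set = unlabelled peptide and DMSO controls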
An asterisk follows results filed as active; i = inactive; . = not tested or not shown; + = active, no number.

SMILES	SR-BI HDL uptake	ATG4B inhibitor	CAL PDZ FP-1	SR-BI DiI-HDL act	CAL PDZ FP-2
O=C(c1cccs1)N1CCN(Cc2ccccc2[N+](=O)[O-])CC1	-11	-5	1	11	0
COCCC(=O)Nc1ccc2c(c1)CN(C(=O)c1ccc(CSC)o1)CC2	5	2	4	-5	2
Nc1c(S(=O)(=O)c2cccs2)c2nc3ccccc3nc2n1/N=C/c1cccc(O)c1	-9	-10	49*	9	-2
COc1cccc(NC(=O)C(=O)c2cn(CC(=O)N3CCCC3)c3ccccc23)c1	75*	-10	-11	-75	-5
COc1cc(OC)cc(-c2c(-c3cccs3)c3cc(-c4ccc(SC)cc4)ccc3n2C)c1	20	7	-1	-20	1
CN(c1ccc(OCC(=O)NCc2cccnc2)cc1)S(=O)(=O)c1ccc(Cl)cc1	22	2	-2	-22	-3
Cc1cccc(/C=N/NC(=O)c2ccc(NC(=O)c3ccc(F)cc3)cc2)n1	.	-11	-5	.	-5
COc1ccc(-c2csc(=Nc3ccccc3)n2CCO)cc1	-13	-5	.	13	0
COc1cc(OC)cc(C(=O)N[C@H](C(=O)OCC(=O)Nc2ccc(C(C)C)cc2)C(C)C)c1	13	-15	-2	-13	5
CCOC(=O)N1CCC(C(=O)NNC(=O)c2ccc(Cl)cc2Cl)CC1	23	-1	1	-23	0
Cc1ccc2nc(-c3ccc(NC(=S)NCCC(C)C)cc3)sc2c1	19	1	+	-19	-2
COc1ccc([N+](=O)[O-])cc1NC(=O)C(C)N1CCN(C(=O)c2ccco2)CC1 (stereo not given)	72*	12	-1	-72	0
COc1cccc(-n2c(Cc3cc(=O)[nH]c(=O)[nH]3)nnc2SCC(=O)N2CCC(C)CC2)c1	-21	-1	50*	21	0
CN(C)C(=O)CCc1ccc2c3c([nH]c2c1)[C@]1(CCC2CCCC2)[C@@H](C(=O)N2CCOCC2)C[C@H](CC(=O)NCCN2CCOCC2)C(=O)N1CC3	-19	-3	-6	19	0
COc1ccccc1CCC(=O)Nc1ccc2c(c1)CN(Cc1ccc(CO)o1)CC2	77*	16	-3	-77	-3
CCc1ccc(CN(C)C(C)C(=O)NCc2ccccc2)cc1 (stereo not given)	-7	-5	51*	7	.
O=C1CN(C(=O)COc2ccccc2Cl)c2ccccc2N1	2	-5	45*	-2	0
Cc1ccc(/C=C(\C#N)C(=O)Nc2cccc(C)n2)cc1	-1	5	-6	1	1
Cc1ccc(C(=O)O[C@H](C(=O)O)[C@H](OC(=O)c2ccc(C)cc2)C(=O)O)cc1	-19	1	2	19	2
O=C(NNC(=O)c1ccncc1)Nc1ccc(N=Nc2ccccc2)cc1	72*	-1	-2	-72	0
CC(=O)c1ccc(OCCCC(=O)OCC(=O)N2CCN(S(=O)(=O)c3ccc(C)cc3C)CC2)cc1	5	-36	-3	-5	1
COc1ccc(CN2CCNC(=O)C2CC(=O)NCCCn2cccn2)c(OC)c1 (stereo not given)	2	-12	0	-2	-2
COc1ccc(C2NN=C(c3ccc(C)cc3)S2)cc1 (stereo not given)	28	-3	41*	-28	-3
COc1ccc(/C=C/C(=O)NCC(=O)N/N=C(/CCC(=O)O)c2ccccc2)cc1	11	-5	32*	-11	-1
NC(=S)NN=C(c1ccc(Br)cc1)C1CC1	79*	-2	-2	-79	0
SMILES	SR-BI HDL uptake	ATG4B inhibitor	CAL PDZ FP-1	SR-BI DiI-HDL act	CAL PDZ FP-2
Cc1ccc(CNC(=O)c2ccc(N3CCC4(CC3)CC(c3ccccc3)=NO4)c(NC(=O)c3c(Cl)cccc3Cl)c2)cc1	12	-4	51*	-12	1
CCOc1ccc(C(=O)Nc2nc3ccccc3[nH]2)cc1OCC	81*	-1	0	-81	-8
O=C(COC(=O)c1ccc(Cl)nc1)Nc1ccc(N2CCCCC2)cc1	6	1	41*	-6	.
CCOc1cccc(CNc2ccc(O)cc2)c1OCc1ccccc1Cl	81*	22	-1	-81	0
Cc1ccc(C)c(S(=O)(=O)NC2CCSC2=O)c1 (stereo not given)	-1	-6	-1	1	-2
O=C(CSc1ccccc1)N1CCCC(Nc2ccccc2)C1 (stereo not given)	4	8	61*	-4	1
CCOC(=O)C1=C(COC(=O)c2cccc(NC(C)=O)c2)NC(=O)NC1C (stereo not given)	5	-3	5	-5	-2
Cc1ccc(C(=O)NCc2ccco2)cc1S(=O)(=O)N1CCCC1	-10	-8	0	10	-2
O=c1c2ccccc2nc(N/N=C/c2c(O)ccc3ccccc23)n1O	129*	8	-3	-129	0
Cc1cc(NC(=O)c2c(F)cccc2Cl)n(-c2nc3ccccc3[nH]2)n1	92*	1	-2	-92	-2
CCOC(=O)Nc1sc(C)c(C)c1C(=O)OCC	8	8	-3	-8	-1
O=C(Nc1nc(-c2ccccc2)cs1)c1cccc([N+](=O)[O-])c1	51	-2	.	-51	0
CCN1CCN(C(CNS(=O)(=O)c2ccccc2)c2ccccc2)CC1 (stereo not given)	-7	3	43*	7	0
c1ccc2c(c1)CC1(CCCC1)N=C2N1CCOCC1	-29	-2	68*	29	0
C=C1c2cccc(OC)c2O[C@H](C(=O)OCC)[C@@H]1CC(CC)CCCC (stereo not given in full)	84*	2	-4	-84	-1
O=C(N/N=C/c1ccc2c(c1)OCO2)c1ccc2c(c1)OCCO2	2	-3	1	-2	-3
COc1ccc(-c2nc(C#N)c(NCc3cccnc3)o2)cc1OC	-3	-9	-3	3	-1
CN(Cc1c(F)cccc1Cl)C(=O)c1ccc(NC(=O)CC2SC(N3CCCC3)=NC2=O)cc1 (stereo not given)	9	-8	-4	-9	-3
Cc1nn(-c2ccccc2)c2nc(C(Cl)(Cl)Cl)[nH]c(=O)c12	-2	2	59*	2	-1
O=C(O)C(NC(=O)C1CCCN1C(=O)OCc1ccccc1)c1ccccc1 (stereo not given)	-30	-1	-2	30	0
CCCCCCCc1c(O)nc(SCCN(C)C)[nH]c1=O	-272	-7	-1	272*	0

Compound activity deposited in PubChem by several laboratories.
